UPR CHOP act: apoptotic UPR (CHOP) activation; CHO-CHOP luciferase reporter, luminescence; percent of tunicamycin response over DMSO baseline; activation, % at 10 µM; 330,000 tested, 0.34% active;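 active means at 10 µM dose, activation of 40% or more, normalized to positive control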
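Assay system: CHO-CHOP cells, stable luciferase reporter of PERK-eIF2a-CHOP signalling / Buffer or medium: F12 plus 10% serum / Compound dosing: one dose, 10 µM in 0.5% DMSO / Times: 6 h compound treatment, 37 °C / Technique: luciferase luminescence / Read-out: % reporter activation, DMSO baseline versus tunicamycin full activation / Benchmarks: tunicamycin and DMSO controls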
MPTP block: inhibitors of mitochondrial permeability transition pore. isolated mouse mitochondria, Ca2+ swelling absorbance, 30 min. inhibition, % at 10 µM. 360,000 tested, 1.4% active;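 active means inhibition of 50% or more, scaled per plate between neutral and stimulator controls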
XBP1 UPR activ: adaptive UPR (XBP1) activation; CHO-XBP1 luciferase reporter, IRE1-XBP1 UPR activation, luminescence; percent of tunicamycin response, DMSO as zero; activation, % at 20 µM; 330,000 tested, 0.33% active;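 active means versus positive control, 20 µM dose yields 30% or more activation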
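Material: CHO-XBP1 cells stably carrying IRE1-XBP1-driven luciferase reporter | Medium: F12 with 10% serum | Compound dosing: 20 µM single concentration, DMSO 1% | Incubation: Overnight seeding at 37 °C, 6 h compound treatment at 37 °C | Detection: Steady-Glo luminescence read | Read-out basis: % activation of reporter signal versus tunicamycin and DMSO controls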
CHOP inh: CHOP inhibition in unfolded protein response; inhibition, % at 10 µM; 220,000 tested, 3.8% active; CHO-K1 CHOP-promoter luciferase, tunicamycin-induced, 15-18 h;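 active means compounds that reduced the stress-induced luciferase reporter signal by more than about 70% of percent inhibition, limit read from the data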
NR3A LBD binder: modulates the human NR3A ligand-binding domain; NR3A LBD differential scanning fluorimetry, Tm shift; 0% = protein alone, 100% = glycine-bound protein; Tm shift relative to glycine control, % at 25 µM; 340,000 tested, 2.5% active; AID 1259313;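 active means melting temperature shift of at least 10% of the positive control shift, at one fixed dose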
aDG glyco up: increases alpha dystroglycan glycosylation; activation, % at 10 µM; 360,000 tested, 0.22% active; Pro5-aDG cells, alpha-DG glycosylation AlphaScreen (IIH6); 0% Pro5, 100% B10-LARGE cell signal;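 active means activation of at least 8% versus controls, or a plate z-score of at least 8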;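 further: Pro5 are CHO cells carrying HIG-tagged alpha-DG that lacks glycosylation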
Large screens that a line does not name were inactive; ! = repeats disagree. A selection: hits, their analogues and other compounds. The true share with any hit is near 5.6%.

COc1cc(C)c(CNc2cccc(C)c2)cc1C	none
Brc1cccc2sc(N3CCCC3)nc12	none
CCc1n[nH]c(=S)n1/N=C/c1cc(Br)c(O)c(OC)c1	none
Cc1noc(C)c1NC(=O)Nc1ccc2c(c1)C(=O)N([C@H](C)CO)C[C@H](C)[C@H](CN(C)C)O2	none (no result: CHOP inh)
Cc1ccc(/C=N/NC(=O)c2nnn(-c3nonc3N)c2CSc2ccc(Cl)cc2)cc1	NR3A LBD binder 26
Cc1ccc(C(=O)CSc2nsc(C)c2C#N)cc1	NR3A LBD binder 14.7
CCS(=O)(=O)Nc1ccc(-c2cc(-c3ccccc3)c3cc(C)ccc3n2)cc1	CHOP inh 86.7, NR3A LBD binder 10.3 (no result: UPR CHOP act, XBP1 UPR activ)
Cc1[nH]nc(-c2ccc(O)cc2O)c1-c1nc2ccccc2s1	none
CCCn1c(=S)[nH]c2cc(C(=O)N3CCN(c4ccccc4)CC3)ccc2c1=O	none (no result: UPR CHOP act, XBP1 UPR activ, CHOP inh, NR3A LBD binder)
O=C(OCC(=O)N1CCCCCC1)c1cccc(Cl)c1	none (no result: CHOP inh)
C=C(C)Cc1c(C)c(C#N)c2[nH]c3ccccc3n2c1=O	none (no result: CHOP inh)
Cc1ccc(NC(=O)C2CCCC2)cc1Cl	none (no result: CHOP inh)
COCCCNC(=O)C(=O)NCC(c1ccco1)N1CCN(c2ccc(OC)cc2)CC1 (stereo not given)	none (no result: CHOP inh)
Cn1nc(C(C)(C)C)cc1C(=O)N1CCCCC1c1cc(C(=O)Nc2ccccc2)no1 (stereo not given)	none (no result: UPR CHOP act, XBP1 UPR activ, CHOP inh, NR3A LBD binder)
COc1cccc(/C=C2\SC(=O)N(CC(=O)NC3C=CS(=O)(=O)C3)C2=O)c1 (stereo not given)	none (no result: CHOP inh)
Cc1cccc(C)c1NC(=O)C(C)N1CCCCC1 (stereo not given)	none
CC(NS(=O)(=O)c1ccc(Br)cc1)C(c1cccs1)N1CCOCC1 (stereo not given)	none
COc1ccc(C(c2nnnn2C2CCCC2)N2CCC(C)CC2)cc1 (stereo not given)	CHOP inh 83
COc1ccc(NC(=O)CC2C(=O)N(C)C(=S)N2Cc2ccc3c(c2)OCO3)cc1 (stereo not given)	NR3A LBD binder 14
CCOC(=O)c1cnc(SC)nc1Oc1cccc(NC(=O)c2ccc(C)cc2)c1	NR3A LBD binder 17
CCCCCCCCCCCCC/C=C/C(O)C(N)CO (stereo not given)	none (no result: UPR CHOP act, MPTP block, XBP1 UPR activ, NR3A LBD binder, aDG glyco up)
Cc1cccc(NC(=O)CSCC(=O)Nc2cc(Cl)ccc2N2CCN(C)CC2)c1	none (no result: CHOP inh)
O=C(CCC(=O)Nc1ccc(F)cc1)N/N=C/c1ccccc1	none (no result: CHOP inh)
CC(C)(C)C(=O)Nc1cc(S(=O)(=O)Nc2ccc(Cl)cc2)ccc1Cl	CHOP inh 74.9
COc1cc2nc(N3CCN(C(=O)OCc4ccccc4)[C@H](C(=O)NC(C)(C)C)C3)nc(N)c2cc1OC	none (no result: CHOP inh)
Cc1c2ccccc2nc2c(F)c(N(C)C)c(F)c(F)c12	none
O=C(CN1/C(=C(/O)c2ccccc2)C(=O)c2ccccc2S1(=O)=O)c1ccccc1	CHOP inh 96
O=C(NCCNc1ccc([N+](=O)[O-])cc1)c1ccc(Cl)cc1	NR3A LBD binder 13
O=C(CSc1nc2ccccc2o1)Nc1nc(-c2ccccc2)cs1	NR3A LBD binder 12
C/C(=N\NC(=O)c1ccc(O)cc1)c1ccc2c(c1)Nc1ccccc1S2	NR3A LBD binder 21
NC(=O)c1ccc(NC(=O)COC(=O)CCCc2c[nH]c3ccccc23)cc1	NR3A LBD binder 10
CC(C)CCn1c(Oc2ccc(Cl)cc2)nc2c1c(=O)n(C)c(=O)n2C	CHOP inh 76
Cc1ccc(S(=O)(=O)n2c3ccc(Cl)cc3c3nc(C)sc32)cc1	NR3A LBD binder 27 (no result: UPR CHOP act, XBP1 UPR activ)
CNc1ccccc(C(=O)/C=C/c2ccccc2OC)c1=O	CHOP inh 87.8
O=C(/C=C/c1ccccc1)NCCSCc1ccc(Cl)cc1	NR3A LBD binder 12
N#C/C(=N\O)c1nc2ccccc2[nH]1	NR3A LBD binder 22
O=C(CSc1nc(=O)[nH]c2c1CCCC2)Nc1cc(C(F)(F)F)cc(C(F)(F)F)c1	NR3A LBD binder 10 (no result: CHOP inh)
CCOC(=O)c1csc(-c2csc(CCNC(=O)c3ccccc3)n2)n1	none (no result: UPR CHOP act, XBP1 UPR activ, CHOP inh, NR3A LBD binder)
CC(=O)c1ccc(NC(=S)NC(=O)/C=C/c2ccccc2)cc1	none (no result: CHOP inh)
N/C(=N\OC(=O)c1ccc(Cl)cc1Cl)c1ccc(Cl)cc1	NR3A LBD binder 18
CCCCN(C(=O)c1cc(S(=O)(=O)N2CCCCC2)ccc1Cl)c1c(N)n(CC(C)C)c(=O)[nH]c1=O	none (no result: UPR CHOP act, XBP1 UPR activ, CHOP inh)
O=c1[nH]c2ccc(Cl)cc2c(-c2ccccc2)c1N1CCN(c2ccccn2)CC1	CHOP inh 70.6
CCN(CC)c1ccc(NC(=O)c2cnc3ccccn3c2=O)c(C)c1	CHOP inh 80.8
O=c1c2c(-c3cccs3)csc2ncn1/N=C/c1ccc(OC(F)F)cc1	CHOP inh 77.4
CCOC(=O)CSc1nc2nc(C)cc(C)n2n1	CHOP inh 83
Cc1ccc(NC(N)=S)cc1	none
COc1ccc(S(=O)(=O)N2CCCCCC2)cc1N(C)S(=O)(=O)c1ccccc1	NR3A LBD binder 12
COCCNC(=O)/C(C#N)=C/c1ccc(C)o1	none
COc1cc2c(cc1OC)C(COc1ccc([N+](=O)[O-])cc1)NCC2 (stereo not given)	none (no result: CHOP inh)
COc1ccc(-c2nc3ccc(C)cn3c2CC2CCCCC2)cc1OC	none (no result: UPR CHOP act, XBP1 UPR activ, CHOP inh, NR3A LBD binder)
Cc1ccc(NC(=O)Cn2c3ccc(F)cc3c3nc4n(c(=O)c32)CCS4)cc1F	NR3A LBD binder 12
Sc1oc(-c2ccccc2)cc1C=Nc1ccccc1	NR3A LBD binder 14.0
Fc1ccc(N2N=C(c3cccs3)CC2c2ccccc2)cc1 (stereo not given)	none
CCCc1ccc(OC(=O)c2ccc(O)cc2Cl)cc1	CHOP inh 87, NR3A LBD binder 16
N#CC(C#N)=C1C=CC=CN1/C(=C\c1ccco1)C(=O)c1ccc(Br)cc1	CHOP inh 109 (no result: UPR CHOP act, XBP1 UPR activ)
CC/C(=N/Nc1ccc(Cl)cc1)c1cnnc(SC)n1	NR3A LBD binder 16.8
CCn1c(SCC(=O)Nc2ccc(NC(C)=O)cc2)nc2c([nH]c3ccccc32)c1=O	NR3A LBD binder 12 (no result: CHOP inh)
CCOC(=O)c1sc(=S)n(-c2ccccc2OC)c1N	NR3A LBD binder 16
OCC1(Cc2cccc(C(F)(F)F)c2)CCN(Cc2cc3ccccc3o2)CC1	CHOP inh 89.3

Screens deposited in PubChem BioAssay by several laboratories.
